The results in this text go back to ChEMBL document CHEMBL1275497, “Genetic and structural insights into the dissemination potential of the extremely broad-spectrum class A beta-lactamase KPC-2 identified in an Escherichia coli strain and an Enterobacter cloacae strain isolated from the same patient in France” (2008).

Values after ≈ are worked out from the molar mass of the structure shown.

In experiment [1] the test system is Escherichia coli. As to the kind of experiment: Activity of Escherichia coli 2138 beta-lactamase KPC-2 by spectrophotometry. An outline of the steps:
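KPC-2 was expressed in E. coli BL21(DE3) grown in LB with 50 µg/ml kanamycin and induced with 0.4 mM IPTG. It was purified by Q Sepharose, then Bioscale S cation exchange with a 0–1 M NaCl gradient in 40 mM Bis-Tris pH 5.9, then Superdex 75. Km and kcat were measured spectrophotometrically at 37°C in 50 mM phosphate buffer, pH 7.0, using previously described absorption coefficients.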

Experiment [2] concerns Escherichia coli. As to the kind of experiment: Antimicrobial activity against Escherichia coli J53 harboring blaKPC-2 and blaTEM-1 gene by Etest method in presence of beta-lactamase inhibitor clavulanic acid. The format is functional. An outline of the steps:
(§1)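 MIC by Etest on E. coli J53 (Rifr) recipient and its transconjugants. Transconjugants came from liquid and solid mating at 1:1 and 4:1 recipient:donor ratios in brain heart infusion (37°C, 3 h), then filter mating for 18 h at 37°C. Selection was on LB agar with ampicillin (100 µg/ml), ticarcillin (50 µg/ml) and rifampin (1000 µg/ml).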

Experiment [3] relates to Escherichia coli. The experiment in a line: Antimicrobial activity against Escherichia coli J53 by Etest method in presence of beta-lactamase inhibitor clavulanic acid. The format is functional. An outline of the steps:
as §1

Experiment [4] deals with Escherichia coli. The experiment in a line: Antimicrobial activity against Escherichia coli TOP10 by Etest method in presence of beta-lactamase inhibitor clavulanic acid. The format is functional. An outline of the steps:
(§2)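 MIC by Etest on E. coli Top10 host and its transformants. Transformants were obtained by electroporating plasmid DNA extracted from the clinical E. coli isolate.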

Experiment [5] deals with Enterobacter cloacae. As to the kind of experiment: Antimicrobial activity against blaKPC-2, blaKLUC-2 and blaTEM-1 producing Enterobacter cloacae 7506 by Etest method in presence of beta-lactamase inhibitor clavulanic acid. The format is functional.
Experiment [6] deals with Escherichia coli. As to the kind of experiment: Antimicrobial activity against blaKPC-2 and blaTEM-1 Escherichia coli 2138 by Etest method in presence of beta-lactamase inhibitor clavulanic acid. The format is functional. Put shortly: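 MIC read by Etest on the clinical E. coli isolate recovered from a patient hospitalized in France.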
Experiment [7] relates to Escherichia coli. The experiment in a line: Antimicrobial activity against Escherichia coli TOP10 harboring blaKPC-2 and blaTEM-1 gene by Etest method in presence of beta-lactamase inhibitor clavulanic acid. The format is functional. An outline of the steps: as §2
Experiment [8] has as its system Escherichia coli. The experiment in a line: Antimicrobial activity against Escherichia coli J53 harboring blaKPC-2 and blaTEM-1 by Etest method. The format is functional. Put shortly:
(§3)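 Strain is an E. coli J53 (rifampin-resistant) transconjugant from E. cloacae 7506. Donor and recipient were mixed at 1:1 and 4:1, shaken in brain heart infusion at 37°C for 3 h, then held on a filter on BHI agar for 18 h at 37°C. Transconjugants were selected on LB agar with ampicillin 100 µg/ml, ticarcillin 50 µg/ml and rifampin 1000 µg/ml. MICs were read by Etest.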

Experiment [9] has as its system Escherichia coli. As to the kind of experiment: Antimicrobial activity against Escherichia coli TOP10 by Etest method. The format is functional.
Experiment [10] has as its system Enterobacter cloacae. As to the kind of experiment: Antimicrobial activity against blaKPC-2, blaKLUC-2 and blaTEM-1 producing Enterobacter cloacae 7506 by Etest method. The format is functional.
Experiment [11] concerns Escherichia coli. The experiment in a line: Antimicrobial activity against blaKPC-2 and blaTEM-1 producing Escherichia coli 2138 by Etest method. The format is functional.
The test system of experiment [12] is Escherichia coli. The experiment in a line: Antimicrobial activity against Escherichia coli J53 by Etest method. The format is functional.
For experiment [13], the system named is Escherichia coli. The experiment in a line: Antimicrobial activity against Escherichia coli TOP10 harboring blaKPC-2 and blaTEM-1 gene by Etest method. The format is functional. An outline of the steps:
(§4)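 Strain is an E. coli Top10 transformant obtained by electroporation of plasmid DNA extracted from E. coli 2138. MICs were read by Etest.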

Experiment [14] relates to Escherichia coli. As to the kind of experiment: Antimicrobial activity against blaKPC-2 producing Escherichia coli DH5alpha by Etest method. The conditions noted are these: DH5[alpha].
The subject of experiment [15] is Escherichia coli. As to the kind of experiment: Antimicrobial activity against blaKPC-2 and blaTEM-1 producing Escherichia coli 2138 by Etest method in presence of beta-lactamase inhibitor Tazobactam. The format is functional.
Experiment [16] concerns Enterobacter cloacae. As to the kind of experiment: Antimicrobial activity against blaKPC-2, blaKLUC-2 and blaTEM-1 producing Enterobacter cloacae 7506 by Etest method in presence of beta-lactamase inhibitor Tazobactam. The format is functional.
Experiment [17] concerns Escherichia coli. The experiment in a line: Antimicrobial activity against Escherichia coli TOP10 by Etest method in presence of beta-lactamase inhibitor Tazobactam. The format is functional.
Experiment [18] deals with Escherichia coli. As to the kind of experiment: Antimicrobial activity against Escherichia coli J53 harboring blaKPC-2 and blaTEM-1 gene by Etest method in presence of beta-lactamase inhibitor Tazobactam. The format is functional. An outline of the steps: as §3
For experiment [19], the system named is Escherichia coli. The experiment in a line: Antimicrobial activity against Escherichia coli J53 by Etest method in presence of beta-lactamase inhibitor Tazobactam. The format is functional.
The subject of experiment [20] is Escherichia coli. As to the kind of experiment: Antimicrobial activity against Escherichia coli TOP10 harboring blaKPC-2 and blaTEM-1 gene by Etest method in presence of beta-lactamase inhibitor Tazobactam. The format is functional. Put shortly: as §4

For the compound `CC(=O)OCC1=C(C(=O)O)N2C(=O)[C@@H](NC(=O)Cc3cccs3)[C@H]2SC1`, in the experiment with Escherichia coli [1], the Km amounted to 141 µM and the kcat was 106 s⁻¹.
Take `CC1(C)S[C@@H]2[C@H](NC(=O)Cc3ccccc3)C(=O)N2[C@H]1C(=O)O`: in the experiment on Escherichia coli [1], the Km worked out at 44 µM and the kcat stood at 45 s⁻¹.
`CC1(C)S[C@@H]2[C@H](NC(=O)[C@H](N)c3ccccc3)C(=O)N2[C@H]1C(=O)O`: in the experiment on Escherichia coli [1], the Km was 29 µM and the kcat stood at 20 s⁻¹.
The like results for `CO/N=C(\C(=O)N[C@@H]1C(=O)N2C(C(=O)O)=C(COC(N)=O)CS[C@H]12)c1ccco1` were, in that order, 160 µM and 66 s⁻¹.
On to `CO/N=C(\C(=O)N[C@@H]1C(=O)N2C(C(=O)[O-])=C(C[n+]3cccc4c3CCC4)CS[C@H]12)c1csc(N)n1`, for which, in the experiment with Escherichia coli [1], the Km is 251 µM and the kcat is 12 s⁻¹.
As for `CC1(C)S[C@@H]2[C@H](NC(=O)[C@H](N)c3ccc(O)cc3)C(=O)N2[C@H]1C(=O)O` [AMOXICILLIN], the MIC with Escherichia coli [2] worked out at 16 mg/L; in the experiment on Escherichia coli [3], 2 mg/L; with Escherichia coli [4], 2 mg/L; in the experiment on Enterobacter cloacae [5] it was 96 mg/L; in the experiment on Escherichia coli [6], 24 mg/L; in the experiment with Escherichia coli [7] it was 48 mg/L. Besides, the minimum inhibitory concentration (MIC) in the experiment with Escherichia coli [8] is over 256 mg/L; in the experiment on Escherichia coli [9] it was 3 mg/L (≈ 8.21 µM); in the experiment with Enterobacter cloacae [10], over 256 mg/L; against Escherichia coli [11], over 256 mg/L; in the experiment with Escherichia coli [12], 3 mg/L (≈ 8.21 µM); against Escherichia coli [13] it was over 256 mg/L.
With `C[C@H]1[C@H](NC(=O)/C(=N\OC(C)(C)C(=O)O)c2csc(N)n2)C(=O)N1S(=O)(=O)O` [AZTREONAM], the minimum inhibitory concentration (MIC) in the experiment with Escherichia coli [8] was 8 mg/L (≈ 18.4 µM); against Escherichia coli [9] it was 0.047 mg/L (≈ 0.108 µM); in the experiment on Escherichia coli [11], 64 mg/L (≈ 147 µM); with Escherichia coli [12], under 0.016 mg/L; against Escherichia coli [13] it was 24 mg/L (≈ 55.1 µM). For the same compound, the Michaelis-Menten constant (Km) in the experiment on Escherichia coli [1] is 35 µM. Moreover, the kcat with Escherichia coli [1] worked out at 3 s⁻¹.
On to `CO/N=C(\C(=O)N[C@@H]1C(=O)N2C(C(=O)O)=C(COC(C)=O)CS[C@H]12)c1csc(N)n1` [CEFOTAXIME], for which the minimum inhibitory concentration (MIC) is 4 mg/L (≈ 8.78 µM) in the experiment with Escherichia coli [8]; 0.047 mg/L (≈ 0.103 µM) against Escherichia coli [9]; over 32 mg/L in the experiment with Enterobacter cloacae [10]; 16 mg/L (≈ 35.1 µM) against Escherichia coli [11]; 0.032 mg/L (≈ 0.0703 µM) against Escherichia coli [12]; 12 mg/L (≈ 26.3 µM) with Escherichia coli [13]. Besides, the Km with Escherichia coli [1] amounted to 174 µM. Besides, the kcat in the experiment on Escherichia coli [1] worked out at 66 s⁻¹.
Regarding `CC(C)(O/N=C(\C(=O)N[C@@H]1C(=O)N2C(C(=O)[O-])=C(C[n+]3ccccc3)CS[C@H]12)c1csc(N)n1)C(=O)O` [CEFTAZIDIME], the MIC in the experiment on Escherichia coli [8] turned out to be 2 mg/L (≈ 3.66 µM); with Escherichia coli [9], 0.19 mg/L (≈ 0.348 µM); in the experiment with Enterobacter cloacae [10], 32 mg/L (≈ 58.5 µM); in the experiment on Escherichia coli [11] it was 8 mg/L (≈ 14.6 µM); against Escherichia coli [12], 0.064 mg/L (≈ 0.117 µM); against Escherichia coli [13] it was 6 mg/L (≈ 11 µM). Further, in the experiment with Escherichia coli [14], the MIC worked out at 32 mg/L (≈ 58.5 µM).
Consider `C[C@@H](O)[C@H]1C(=O)N2C(C(=O)O)=C(SCCNC=N)C[C@H]12` [IMIPENEM ANHYDROUS], for which the MIC against Escherichia coli [8] worked out at 0.5 mg/L (≈ 1.67 µM); with Escherichia coli [9] it was 0.19 mg/L (≈ 0.635 µM); with Enterobacter cloacae [10], 3 mg/L (≈ 10 µM); in the experiment on Escherichia coli [11], 3 mg/L (≈ 10 µM); with Escherichia coli [12], 0.094 mg/L (≈ 0.314 µM); against Escherichia coli [13], 1.5 mg/L (≈ 5.01 µM). For the same compound, in the experiment with Escherichia coli [1], the Km was 88 µM. In addition, the turnover number (kcat) with Escherichia coli [1] is 20 s⁻¹.
As to `CCN1CCN(C(=O)N[C@@H](C(=O)N[C@@H]2C(=O)N3[C@@H]2SC(C)(C)[C@@H]3C(=O)O)c2ccccc2)C(=O)C1=O` [PIPERACILLIN], the MIC with Escherichia coli [15] is over 256 mg/L; in the experiment with Enterobacter cloacae [16] it was over 256 mg/L; against Escherichia coli [8], over 256 mg/L; in the experiment with Escherichia coli [17], 0.75 mg/L; against Escherichia coli [9] it was 0.75 mg/L (≈ 1.45 µM); against Enterobacter cloacae [10], over 256 mg/L. Further, the minimal inhibitory concentration (MIC) in the experiment on Escherichia coli [11] is over 256 mg/L; in the experiment on Escherichia coli [18] it was over 256 mg/L; in the experiment with Escherichia coli [12] it was 0.38 mg/L (≈ 0.734 µM); in the experiment on Escherichia coli [13], over 256 mg/L; in the experiment on Escherichia coli [19], 0.38 mg/L; in the experiment on Escherichia coli [20] it was over 256 mg/L. In addition, the Km in the experiment with Escherichia coli [1] is 51 µM. Moreover, in the experiment with Escherichia coli [1], the kcat is 40 s⁻¹.
As for `CC1(C)S[C@@H]2[C@H](NC(=O)[C@H](C(=O)O)c3ccsc3)C(=O)N2[C@H]1C(=O)O` [TICARCILLIN], the MIC against Escherichia coli [8] was over 256 mg/L; against Escherichia coli [9], 1.5 mg/L (≈ 3.9 µM); in the experiment with Enterobacter cloacae [10] it was over 256 mg/L; with Escherichia coli [11] it was over 256 mg/L; in the experiment on Escherichia coli [12] it was 1.5 mg/L (≈ 3.9 µM); with Escherichia coli [13] it was over 256 mg/L.
